mIAP activ: mouse IAP activation; muIAP, CDP-Star luminescence, 30 min; active compounds read high; 1 = vehicle-only enzyme signal, 0 = enzyme-free wells; activation factor at 10 µM; actives 0.24% (n = 330,000); AID 2805;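 active means activation factor of at least 2 at 20 µM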
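Assay system: mouse IAP enzyme; reagent: chemiluminescent substrate CDP-Star; dosing: test compounds delivered from DMSO solution; schedule: 30 min at room temperature; measured by: luminescence from enzymatic CDP-Star hydrolysis; controls: DMSO-only wells and no-enzyme negative control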
hIAP inh: blocks human intestinal alkaline phosphatase | actives 0.12% (n = 330,000) | inhibition, % at 10 µM | purified IAP, CDP-Star luminescence, 30 min;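 active means inhibition reaching a set limit with compound at 10 µM in the primary screen, cut at about 35% in these data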
Target sequence (P09923 whole entry, looked up): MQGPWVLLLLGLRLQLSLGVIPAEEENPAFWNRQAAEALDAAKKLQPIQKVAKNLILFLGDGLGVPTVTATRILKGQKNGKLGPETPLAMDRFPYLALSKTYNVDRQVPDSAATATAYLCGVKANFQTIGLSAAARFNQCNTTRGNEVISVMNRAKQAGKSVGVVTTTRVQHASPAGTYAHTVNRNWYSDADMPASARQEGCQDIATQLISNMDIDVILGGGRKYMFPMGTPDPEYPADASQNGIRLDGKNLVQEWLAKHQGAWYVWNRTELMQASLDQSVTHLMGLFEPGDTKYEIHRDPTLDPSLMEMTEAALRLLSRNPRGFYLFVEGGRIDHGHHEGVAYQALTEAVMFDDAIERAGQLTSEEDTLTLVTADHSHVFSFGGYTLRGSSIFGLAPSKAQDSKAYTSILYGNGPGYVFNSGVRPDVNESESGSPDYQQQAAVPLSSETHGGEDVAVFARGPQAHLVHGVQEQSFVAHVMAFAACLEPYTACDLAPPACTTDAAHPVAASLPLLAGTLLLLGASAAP
mIAP block: mouse IAP inhibition. purified mouse IAP, CDP-Star luminescence, 30 min. inhibition, % at 10 µM. actives 0.2% (n = 330,000);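 active means inhibition of at least 40% at 10 µM in the primary screen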
bIAP activator: increases bovine intestinal alkaline phosphatase activity; purified bovine IAP, CDP-star luminescence, 30 min; active compounds read high; fold of DMSO-control signal, blank-subtracted; actives 0.17% (n = 200,000); activation factor at 20 µM;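 active means activation factor of 2 or more at 20 µM, a signal rise over negative controls twice the positive control's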
hIAP act: increases human intestinal alkaline phosphatase activity; purified human IAP, CDP-Star luminescence, 30 min; active compounds read high; 1 = vehicle-only enzyme, 0 = enzyme-free background; actives 0.16% (n = 330,000); activation factor at 10 µM; P09923;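 active means activation factor of the enzyme at least 2-fold when tested at 20 µM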
bIAP inhibitor: blocks bovine intestinal alkaline phosphatase activity; purified bovine IAP, CDP-star luminescence, 30 min; inhibition, % at 20 µM; 190,000 tested, under 10 active; AID 1019;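 active means over 50% inhibition of intestinal alkaline phosphatase at 20 µM in the single-dose screen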
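Assay system – bovine IAP enzyme · Quantity – bovine IAP at 1/65,000,000 final dilution · Detection – CDP-star luminescence signal · Times – 30 min reaction at room temperature · Also added – CDP-star substrate at 30 µM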
hIAP act confirm: human IAP activation confirmation; shares compounds with hIAP act; purified IAP, CDP-Star luminescence, 30 min; active compounds read low; activation (%Activity, negative = activation), % at 8.3 µM; actives 10% (n = 880); AID 434926;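 active means at least twofold enzyme activation in any of six single-dose repeats, which the averaged readout prints as negative percent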
Large screens that a line does not name were inactive (follow-up assays come after a bar, where shown). This is a sample that favours compounds with a hit; in the whole collection about 0.72% have one here.

CC(=O)Nc1nc(-c2ccc(Br)s2)cs1	hIAP act 2.2 | hIAP act confirm inactive
OC1(c2cccs2)CN(c2ccc(Br)cc2)C2=[N+]1CCCS2 (stereo unspecified)	hIAP act 2.8 (no result: bIAP activator, bIAP inhibitor) | hIAP act confirm inactive
COc1cccc(/C=C2\SC(=O)N(CC(=O)NC3C=CS(=O)(=O)C3)C2=O)c1 (stereo unspecified)	none (no result: bIAP activator, bIAP inhibitor)
c1ccc(CC2=NCCN2)cc1	none
c1ccc(CSc2nc3ncccn3n2)cc1	none (no result: bIAP activator, bIAP inhibitor)
COc1ccccc1/C=C/C=N/n1c(-c2cc(C)[nH]n2)n[nH]c1=S	hIAP act 2.1 | hIAP act confirm inactive
CN(C)c1ccc(N=Nc2cccc3ccoc23)cc1	hIAP inh 36 (no result: bIAP activator, bIAP inhibitor) | hIAP act confirm inactive
Cc1[nH]n(-c2nc(-c3ccccc3F)cc(=O)[nH]2)c(=O)c1CCO	hIAP inh 72 | hIAP act confirm -40
NC(=S)NNC(=O)COc1ccccc1O	hIAP act 2.15 (no result: bIAP activator, bIAP inhibitor) | hIAP act confirm inactive
COc1ccc(Cc2nnc(NC(=O)CS(=O)(=O)Cc3ccccc3)s2)cc1	none (no result: bIAP activator, bIAP inhibitor)
N#CCC(=O)Nc1ccc(C(=O)OCC(=O)NC2CCCCCC2)cc1	none (no result: bIAP activator, bIAP inhibitor)
CCCCCCN1CC(=O)N2Cc3[nH]c4ccccc4c3C[C@H]2C1=O	none (no result: bIAP activator, bIAP inhibitor)
Cc1ccc(O)c(N/C=C/C(=O)c2ccc(F)cc2)c1	hIAP act 2.8 (no result: bIAP activator, bIAP inhibitor) | hIAP act confirm -120
NS(=O)(=O)c1ccc(N2CCOCC2)c(C(=O)NCCCSc2ccccc2)c1	none (no result: bIAP activator, bIAP inhibitor)
Cc1ccccc1NC(=O)CN1CCC(NC(=O)Nc2ccccc2)CC1	bIAP activator 2.3
CC(C)c1ccc(NC(=O)NC2CC3CCC(C2)N3Cc2cccs2)cc1 (stereo unspecified)	none
O=C(N/N=C\c1ccc(O)c([N+](=O)[O-])c1)C1COc2ccccc2O1 (stereo unspecified)	none (no result: bIAP activator, bIAP inhibitor)
S=C(NCc1ccncc1)Nc1ccc(Cl)cc1	hIAP act 2 | hIAP act confirm inactive
COc1ccc(CC(=O)Nc2cc(S(=O)(=O)N3CCCC3)ccc2Cl)c(OC)c1	none (no result: bIAP activator, bIAP inhibitor)
Nc1nnc(Cc2cccc(Br)c2)s1	hIAP act 2.1 (no result: bIAP activator, bIAP inhibitor) | hIAP act confirm inactive
COc1ccc(S(=O)(=O)Nc2cc(Sc3ncn[nH]3)c(O)cc2C)cc1	none (no result: bIAP activator, bIAP inhibitor)
Cc1ccc(C(=O)C(C)OC(=O)Cn2[nH]c(=O)c3ccccc3c2=O)cc1C (stereo unspecified)	none (no result: bIAP activator, bIAP inhibitor)
c1ccc(-n2ncc3c2ncn2nc(-c4ccco4)nc32)cc1	hIAP inh 52 | hIAP act confirm inactive
CCC(NC(=S)NC1CCCCC1)c1ccc(C(C)C)cc1 (stereo unspecified)	mIAP activ 5.7, hIAP act 4.1 (no result: bIAP activator, bIAP inhibitor) | hIAP act confirm -24
CCOc1ccccc1CNC(=O)Cn1ccc2cc(S(=O)(=O)N3CCCC3)ccc21	none (no result: bIAP activator, bIAP inhibitor)
Cc1nc2cc(NC(=O)Nc3ccc(Br)cc3)ccc2o1	mIAP activ 2
CCNC(=O)Nc1ccccc1C(=O)OC	none
O=C(Nc1cc(Cl)cc(Cl)c1)C1CCC(=O)N1Cc1ccccc1Cl (stereo unspecified)	mIAP activ 2.04
CCN(CC)c1ccc(/C=N/NC(=O)c2nnn(-c3nonc3N)c2C(C)C)c(O)c1	hIAP act 2 (no result: bIAP activator, bIAP inhibitor) | hIAP act confirm inactive
COc1cccc(NC(=O)c2cccc(N3C(=O)C4C5C=CC(C5)C4C3=O)c2)c1 (stereo unspecified)	none (no result: bIAP activator, bIAP inhibitor)
CCOc1ccc(C2Nc3ccc4ccccc4c3-c3c2c(=O)oc2ccccc32)cc1 (stereo unspecified)	none
CNC(=O)CSc1nc2nn(-c3ccccc3)c(=O)c-2c2n1CCCCC2	none
O=C(CSCc1ccco1)c1ccc(Cl)s1	mIAP block 45
CC(=O)N1CCOc2ccc(S(=O)(=O)N3C(C)CCCC3C)cc21 (stereo unspecified)	none (no result: bIAP activator, bIAP inhibitor)
CCCOc1ccc(C(=O)NNC(=S)NC(C)=O)cc1	hIAP act 2.2 | hIAP act confirm inactive
COc1ccccc1/C=C/C=N/n1c(-c2ccccn2)n[nH]c1=S	none (no result: bIAP activator, bIAP inhibitor)

Screening results deposited in PubChem by Sanford-Burnham Center for Chemical Genomics.
